Active and inactive are the calls of the source. The calls are words filed in the database; no cut-off is given here.
Columns and labels:
[1] = Cytotoxicity against HEK293 cells by WST-1 assay; assay type: cell-based; conditions: human
Summary of the method: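 HEK293 cells, poly-Lys-coated wells (1 × 10^4 cells/well), grown 16–20 h, then exposed to compounds in DMEM/5% FBS (0.1% DMSO final) for 20–22 h. WST-1 added, 2 h, A405 read. Viability = treated/vehicle absorbance after background (no-cell wells) subtraction; CC50 derived from dose curves.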

[2] = system: Rhodopsin (Homo sapiens), P08100 [P23H]; assay: Induction of subcellular localization of HA-tagged human rhodopsin P23H mutant on HEK293 cell surface by immunofluorescence microscopy; assay type: cell-based
HEK293 = assay: Upregulation of HA-tagged rhodopsin P23H expression in HEK293 cell surface by ELISA; assay type: functional, cell-based; conditions: Homo sapiens
Summary of the method: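 HEK293 in poly-lysine-coated wells transfected with HA-tagged human P23H rhodopsin; 2–3 h later compounds in DMEM/5% FBS (0.1% DMSO final) for 20 h. Non-permeabilized cells fixed, blocked, HRP-anti-HA 1.5 h rt, chemiluminescent readout. Background-subtracted signal expressed relative to untreated cells (=1.0); ≥2 independent experiments (n >4).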

| SMILES | CC50 [1] | Activity [2] | Activity (HEK293) |
| --- | --- | --- | --- |
| NC(=O)c1ccc(COC(=O)c2cc(C(F)(F)F)cc(C(F)(F)F)c2)cc1 | > 100 µM | – | – |
| CC(C)(C)c1cc(C(=O)OCc2ccc(C=O)cc2)cc(C(C)(C)C)c1 | 34 µM | – | – |
| O=Cc1ccc(COC(=O)c2ccc3c(c2)CCCC3)cc1 | > 100 µM | – | – |
| O=C(OCc1ccc(B(O)O)cc1)c1cc(C(F)(F)F)cc(C(F)(F)F)c1 | 49 µM | – | – |
| CC1=C(/C=C/C(C)=C\C=C\C(C)=C\C=O)C(C)(C)CCC1 [ISO RHODOPSIN] | 28 µM | Active | Dose-dependent effect |
| CC(C)(C)c1cccc(C(=O)OCc2ccc(C=O)cc2)c1 | 73 µM | – | – |
| CC(C)(C)c1ccc(C(=O)OCc2ccc(C=O)cc2)cc1 | 63 µM | – | – |
| CC1(C)CCC(C)(C)c2cc(C(=O)NCc3ccc(C=O)cc3)ccc21 | 49 µM | – | – |
| O=Cc1ccc(COC(=O)c2cc(C(F)(F)F)cc(C(F)(F)F)c2)cc1 | > 100 µM | – | – |
| O=C(O)c1ccc(COC(=O)c2cc(C(F)(F)F)cc(C(F)(F)F)c2)cc1 | > 100 µM | – | – |
| CC1=C(/C=C/C(C)=C/C=C\C(C)=C\C=O)C(C)(C)CCC1 [RHODOPSIN] | 23 µM | Active | Dose-dependent effect |
| CC1(C)CCC(C)(C)c2cc(C(=O)OCc3ccc(C=O)cc3)ccc21 | 48 µM | – | – |
